KCNK9 inh: human KCNK9 channel inhibition; Q9NPC2; HEK293 KCNK9, FluxOR thallium flux fluorescence; hits give low values; B-score at 10 µM; 310,000 tested, 1.2% active; AID 488922;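 active means ratio B-score over 3 SD below the library mean, with starting fluorescence within 5 SD of its mean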;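 further: negative B-score means less thallium flux so channel inhibition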
Target sequence (Q9NPC2 whole entry, looked up): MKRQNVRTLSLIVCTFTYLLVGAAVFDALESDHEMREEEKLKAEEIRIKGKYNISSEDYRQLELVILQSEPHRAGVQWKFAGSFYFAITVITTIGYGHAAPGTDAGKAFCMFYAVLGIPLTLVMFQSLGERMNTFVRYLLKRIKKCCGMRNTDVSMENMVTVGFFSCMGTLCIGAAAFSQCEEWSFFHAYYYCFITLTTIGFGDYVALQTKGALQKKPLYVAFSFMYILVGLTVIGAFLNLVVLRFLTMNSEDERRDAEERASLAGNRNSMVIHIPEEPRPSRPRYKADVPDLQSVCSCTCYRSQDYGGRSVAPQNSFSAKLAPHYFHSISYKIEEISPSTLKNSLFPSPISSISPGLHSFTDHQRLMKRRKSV
KCNQ1 inh: blocks the human KCNQ1 potassium channel | CHO-K1 KCNQ1, FluxOR thallium flux fluorescence; hits give high values | B-score at 10 µM | 310,000 tested, 1.3% active;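 active means compounds whose thallium flux B-score, printed positive for inhibition, exceeds three library SD while starting fluorescence stays within three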;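 further: channel opened by potassium depolarization with thallium stimulus after 20 min compound exposure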
KCNQ1 pot: human KCNQ1 channel potentiation or activation; CHO-K1 KCNQ1, thallium flux FluxOR fluorescence; hits give high values; B-score at 10 µM; P51787; 310,000 tested, 0.35% active; AID 2648;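 active means fluorescence ratio B-score, a plate-corrected score, at least three library SD, with initial intensity B-score within 5 SD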
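assay system = CHO-K1 cells stably expressing KCNQ1 | medium = assay buffer, equal DMSO in all wells | timing = 37 °C overnight plating, 90-min dark dye load, 20-min compound pretreatment | measured by = kinetic FluxOR thallium fluorescence, 10-s 1-Hz baseline, 110-s post-stimulus read | measure = fluorescence change relative to baseline, converted to B score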
PHOSPHO1 block: inhibitors of human PHOSPHO1 phosphatase | Q8TCT1 | recombinant PHOSPHO1, absorbance phosphatase assay | inhibition, % at 13.3 µM | 290,000 tested, 1.1% active; in the data active means inhibition above about 60%
KCNK3 block: human KCNK3 channel inhibition, primary screen. O14649. CHO-KCNK3 thallium flux, FluxOR fluorescence; hits give low values. B-score at 10 µM. 340,000 tested, 0.84% active. AID 602410;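 active means B-score under library mean minus 4 SD, starting fluorescence ratio at most library mean plus 5 SD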;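 further: more negative B-score means stronger inhibition of thallium flux through KCNK3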
hERG protect: compounds protecting human hERG from proarrhythmic drug block; CHO-hERG, FluxOR thallium flux, dofetilide IC70 present; activation (rescue from dofetilide block), less the hit threshold, % at 10 µM; 310,000 tested, 0.51% active; AID 1511;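 active means activation above the mean of controls blocked by dofetilide plus 5 SD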;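 further: thallium influx through hERG after potassium depolarization seen as dye fluorescence rise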
KCNQ1 block val: reconfirmed blocker of the human KCNQ1 potassium channel | shares compounds with KCNQ1 inh | KCNQ1 cell line, FluxOR thallium flux fluorescence | inhibition, % at 10 µM | 1,600 tested, 93% active;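 active means primary screen active, with duplicate mean exceeding buffer control mean plus 3 SD of buffer wells, cut at about 28% in these data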;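 further: 0% = buffer control ratio and 100% = XE991 inhibitor control ratio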
CHO Tl flux: counter-screen for KCNQ1 inhibitors: effect in parental CHO cells. 1,600 tested, 21% active. parental CHO-K1, FluxOR thallium flux fluorescence ratio; hits give low values; zero means no signal rise above baseline. shares compounds with KCNQ1 inh. fluorescence ratio (Tl flux) at 10 µM;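 active means mean of duplicate thallium-flux fluorescence ratios in parental host cells more than 5 SD below the buffer control mean, cut at about 0.38 in these data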;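 further: ratio is peak minus minimum fluorescence divided by baseline fluorescence; actives read low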
KCNQ1 ephys val: confirmation of human KCNQ1 potassium channel inhibitors by electrophysiology | shares compounds with KCNQ1 inh | KCNQ1-CHO cells, automated patch clamp current | calls only at 10 µM | 490 tested, 20% active;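 active means KCNQ1 current drop exceeding 3 SD of negative control wells, seen in both duplicate runs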;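 further: steady state current during a 2 s step from -80 to +40 mV; negative values mean current inhibition and positive values mean potentiation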
KCNQ2 spec: selectivity of KCNQ1 inhibitors: inhibition of rat KCNQ2 channel; shares compounds with KCNQ1 inh; KCNQ2 cells, FluxOR thallium flux fluorescence; inhibition, % at 10 µM; 1,600 tested, 71% active;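 active means mean percent inhibition of the KCNQ2 thallium signal more than 5 SD above the buffer-only control wells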;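 further: KCNQ2 expressed in CHO cells; 0% = buffer control wells and 100% = XE-991 inhibitor control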
KCNQ1 KCNE1 spec: selectivity of KCNQ1 inhibitors: inhibition of human KCNQ1/KCNE1 channel; AID 652147; inhibition, % at 10 µM; 1,600 tested, 77% active; shares compounds with KCNQ1 inh; KCNQ1/KCNE1 cells, FluxOR thallium flux fluorescence;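 active means mean percent inhibition of duplicate wells above the buffer-only control mean plus 3 SD of those controls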;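 further: 0% = buffer only wells and 100% = XE-991 inhibitor control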
Numbers without * were called inactive; i = inactive; / = no result given; + = active, no number. In the library only some 4% were active in any assay of this set; here they are far more common.

SMILES | KCNK9 inh | KCNQ1 inh | KCNQ1 pot | PHOSPHO1 block | KCNK3 block | hERG protect | KCNQ1 block val | CHO Tl flux | KCNQ2 spec | KCNQ1 KCNE1 spec | others
COC(=O)c1cc2c(=O)c3ccccc3oc2nc1/C=C/N(C)C | -7.81* | 10* | i | / | i | -11.5 | 95.5* | 0.367* | i | 128.5%*
Cc1nc(N2CCC(C)CC2)c2c(C)c(C(=O)Nc3ccc(C)c(F)c3)sc2n1 | i | 7* | i | -15.8 | i | -27.6 | 113.5* | 0.416 | 140.0%* | 63.5%* | KCNQ1 ephys val=i
O=C(COc1ccc(Cl)cc1Cl)OCC(=O)N1CCCc2ccccc21 | i | i | i | 13.2 | i | -1.9 | / | / | / | /
O=C1c2oc3ccc(F)cc3c(=O)c2C(c2ccccc2)N1CC1CCCO1 (stereo unspecified) | i | i | i | -7.5 | i | -8.4 | / | / | / | /
COc1ccc(NC(=S)N(CCc2c(C)[nH]c3ccc(C)cc23)Cc2ccco2)cc1 | i | i | i | -8.6 | i | -17.3 | / | / | / | /
S=c1[nH]nc(-c2cccc(Br)c2)o1 | i | i | i | 27.0 | i | -7.2 | / | / | / | /
CC(C)C[C@@H](CN)NC(=O)c1nc[nH]c1C(=O)N[C@@H](C)C(=O)CNC[C@H](C)NC(=O)c1nc[nH]c1C(=O)N[C@@H](Cc1ccccc1)C(=O)O | / | / | / | / | i | / | / | / | / | /
O=C(Nc1ccccc1)C1C(c2ccccc2)C1(Cl)Cl (stereo unspecified) | i | 14* | i | / | i | -11.5 | 102.0* | 0.433 | 101.0%* | 136.5%* | KCNQ1 ephys val=+
Cc1ccccc1Nc1cc(C)c2c(O)cccc2n1 | i | 7* | i | -6.1 | i | -21.6 | 31.0* | 0.532 | 71.3%* | i
CC(=O)Nc1ccccc1OCC(=O)c1cc(C)n(Cc2cccs2)c1C | i | 7* | i | -10.2 | -9.43* | -20.8 | 110.0* | 0.424 | 99.0%* | 38.5%*
CNNC(=S)Nc1cccc(SC)c1 | i | i | i | 7.8 | i | -7.8 | / | / | / | /
O=C(COC(=O)c1ccccc1Cc1ccccc1)Nc1ccc(SC(F)F)cc1 | i | 7* | i | -11.3 | i | -8.0 | 86.5* | 0.407 | 127.7%* | 101.0%*
Cc1ccc(NNS(=O)(=O)c2ccc(C)cc2)cc1 | i | i | i | 48.9 | i | -8.5 | / | / | / | /
Cc1c(C)n(C(=O)CSc2nc3ccccc3[nH]2)c2ccccc12 | i | 7* | i | 46.7 | i | 0.6 | 139.0* | 0.394 | 123.7%* | 190.0%* | KCNQ1 ephys val=i
CC1CCN(C(=O)COC(=O)c2cccc(S(=O)(=O)N(C)c3ccccc3)c2)CC1 | / | / | / | / | i | / | / | / | / | /
COc1ccc(CSc2nnc(-c3ccncc3)n2C)cc1F | i | i | i | -9.3 | i | -1.0 | / | / | / | /
CCC1CCCCN1C(=O)c1cc(COc2ccc3ncccc3c2)on1 (stereo unspecified) | i | 12* | i | 28.2 | -8.97* | -22.7 | 123.5* | 0.478 | 86.3%* | 112.5%*
COc1ccc(Nc2nc(N3CCCCC3)c3ccccc3n2)cc1 | i | 14* | i | 21.5 | i | -28.2 | 139.0* | 0.402 | 103.0%* | 122.0%* | KCNQ1 ephys val=i
Cc1ccc(S(=O)(=O)Nc2cc(C(=O)Nc3cc(C)cc(C)c3)ccc2Cl)cc1 | i | 7* | i | -5.8 | i | -9.1 | 113.5* | 0.418 | i | 161.0%* | KCNQ1 ephys val=i
CN(CCc1ccccn1)C(=S)Nc1cccc(S(=O)(=O)N(C)C)c1 | i | i | i | 23.3 | i | -1.3 | / | / | / | /
